ChEMBL document CHEMBL1152834, “Synthesis and potential anticonvulsant activity of new N-3-substituted 5,5-cyclopropanespirohydantoins” (2009)

Legend:
Type in all cases: functional
[1] = test system: Mus musculus; experiment: Anticonvulsant activity in mouse assessed as inhibition of maximal electroshock-induced seizures at 30 mg/kg, po
Procedure, shortened: (§1)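 Male Kunming mice (20 ± 2.0 g), 10 per group, given test agent orally as a suspension in 0.5% carboxymethyl cellulose–0.9% saline. After 1 h, a 25 mA shock was delivered through ear electrodes for 0.25 s. Protection was scored as abolition of the hind limb tonic extensor component. Results are given as animals protected/animals tested.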

[2] = test system: Mus musculus; experiment: Anticonvulsant activity in mouse assessed as inhibition of subcutaneous pentylenetetrazole-induced seizures at 80 mg/kg, po
Procedure, shortened: (§2)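 Male Kunming mice (20 ± 2.0 g) received oral test agent suspended in 0.5% carboxymethyl cellulose–0.9% saline. Pentylenetetrazole 70 mg/kg in 0.9% saline was then injected subcutaneously in the scruff of the neck. Protection meant no threshold seizure, i.e. no single clonic spasm episode lasting at least 5 s.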

[3] = test system: Mus musculus; experiment: Anticonvulsant activity in mouse assessed as inhibition of maximal electroshock-induced seizures at 15 mg/kg, po; procedure, shortened: as §1
[4] = test system: Mus musculus; experiment: Anticonvulsant activity in mouse assessed as inhibition of maximal electroshock-induced seizures at 7.5 mg/kg, po; procedure, shortened: as §1
[5] = test system: Mus musculus; experiment: Anticonvulsant activity in mouse assessed as inhibition of subcutaneous pentylenetetrazole-induced seizures at 40 mg/kg, po; procedure, shortened: as §2
[6] = test system: Mus musculus; experiment: Anticonvulsant activity in mouse assessed as inhibition of subcutaneous pentylenetetrazole-induced seizures at 20 mg/kg, po; procedure, shortened: as §2

CC(C)N1C(=O)NC2(CC2(C)C)C1=O (stereo not drawn)
inhibition in vivo at 30 mg/kg [1]: 70%

CCC(CO)N1C(=O)NC2(CC2(C)C)C1=O (stereo not drawn)
inhibition in vivo at 80 mg/kg [2]: 70% | inhibition in vivo at 30 mg/kg [1]: 90% | inhibition in vivo at 15 mg/kg [3]: 50% | inhibition in vivo at 7.5 mg/kg [4]: 30% | inhibition in vivo at 40 mg/kg [5]: 40% | inhibition in vivo at 20 mg/kg [6]: 20%

O=C1N=C(O)NC1(c1ccccc1)c1ccccc1 [PHENYTOIN SODIUM]
inhibition in vivo at 30 mg/kg [1]: 90% | inhibition in vivo at 15 mg/kg [3]: 50% | inhibition in vivo at 7.5 mg/kg [4]: 20%

CCCC(CCC)C(=O)O [VALPROATE SODIUM]
inhibition in vivo at 80 mg/kg [2]: 80% | inhibition in vivo at 40 mg/kg [5]: 50% | inhibition in vivo at 20 mg/kg [6]: 30%

COc1ccc(N2C(=O)NC3(CC3(C)C)C2=O)cc1 (stereo not drawn)
inhibition in vivo at 30 mg/kg [1]: 60%

CCCCN1C(=O)NC2(CC2(C)C)C1=O (stereo not drawn)
inhibition in vivo at 80 mg/kg [2]: 60% | inhibition in vivo at 30 mg/kg [1]: 90% | inhibition in vivo at 15 mg/kg [3]: 50% | inhibition in vivo at 7.5 mg/kg [4]: 20% | inhibition in vivo at 40 mg/kg [5]: 40% | inhibition in vivo at 20 mg/kg [6]: 30%

CC1(C)CC12NC(=O)N(c1ccc([N+](=O)[O-])cc1)C2=O (stereo not drawn)
inhibition in vivo at 30 mg/kg [1]: 60%

CN1C(=O)NC2(CC2(C)C)C1=O (stereo not drawn)
inhibition in vivo at 80 mg/kg [2]: 60% | inhibition in vivo at 30 mg/kg [1]: 90% | inhibition in vivo at 15 mg/kg [3]: 50% | inhibition in vivo at 7.5 mg/kg [4]: 40% | inhibition in vivo at 40 mg/kg [5]: 30% | inhibition in vivo at 20 mg/kg [6]: 20%

CC1(C)CC12NC(=O)N(c1cc(Cl)cc(Cl)c1)C2=O (stereo not drawn)
inhibition in vivo at 30 mg/kg [1]: 50%

CC1(C)CC12NC(=O)N(Cc1ccccc1)C2=O (stereo not drawn)
inhibition in vivo at 30 mg/kg [1]: 70%

Cc1ccc(N2C(=O)NC3(CC3(C)C)C2=O)cc1 (stereo not drawn)
inhibition in vivo at 30 mg/kg [1]: 50%

CC1(C)CC12NC(=O)NC2=O (stereo not drawn)
inhibition in vivo at 30 mg/kg [1]: 50%

CC1(C)CC12NC(=O)N(c1ccc(F)cc1)C2=O (stereo not drawn)
inhibition in vivo at 80 mg/kg [2]: 70% | inhibition in vivo at 30 mg/kg [1]: 80% | inhibition in vivo at 15 mg/kg [3]: 50% | inhibition in vivo at 7.5 mg/kg [4]: 30% | inhibition in vivo at 40 mg/kg [5]: 50% | inhibition in vivo at 20 mg/kg [6]: 30%

CC1(C)CC12NC(=O)N(c1ccccc1)C2=O (stereo not drawn)
inhibition in vivo at 80 mg/kg [2]: 60% | inhibition in vivo at 30 mg/kg [1]: 80% | inhibition in vivo at 15 mg/kg [3]: 40% | inhibition in vivo at 7.5 mg/kg [4]: 20% | inhibition in vivo at 40 mg/kg [5]: 40% | inhibition in vivo at 20 mg/kg [6]: 20%
